In publication PMC11359625 (ACS Omega, 2024):
≈ marks a conversion by molar mass, not a printed value. Like-named read-outs stand apart in the source and are kept apart here.

What was measured:
PTP1B [1] = conditions: cited from earlier work
AR [2] = conditions: cited from earlier work
AR [3] = conditions: cited from earlier work; remark: listed apart in the source
polyol pathway = conditions: cited from earlier work
human lens AR = conditions: at a dose of 5 μM; cited from earlier work
PTP1B [4] = conditions: cited from earlier work; remark: listed apart in the source
AR [5] = target: AR (Homo sapiens, UniProt P15121); experiment: Kinetic study, Lineweaver–Burk plot, AR; format: biochemical; conditions: alkannin 0-20 μM
Procedure, shortened: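 Recombinant human aldose reductase in 0.05 M sodium phosphate, pH 6.2, with 0.3 mM NADPH and DL-glyceraldehyde substrate, at several test-compound concentrations. Activity followed as the fall in NADPH absorbance at 340 nm over 4 min. Inhibition type assigned from a Lineweaver–Burk double-reciprocal plot; mean ± SEM of triplicate experiments.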

IR-HepG2 cells = experiment: 2-NBDG glucose uptake in insulin-resistant HepG2 cells; format: cell-based; conditions: 24 h treatment, concentration-dependent
Procedure, shortened: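 Insulin resistance induced in confluent HepG2 (5 × 10³ cells/well; MEM, 10% FBS, 37 °C, 5% CO2) with 1 μM insulin for 24 h. Test compound added at several concentrations below 50 μM for 24 h, then 1 μM insulin for 30 min and 50 μM 2-NBDG for 30 min. Cells washed with ice-cold PBS; fluorescence read at ex 485/em 528 nm. Uptake expressed relative to untreated normal HepG2 (100%); mean ± SEM, triplicate.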

HepG2 cells [6] = conditions: up to 40 μM; ref Xue et al.; cited from earlier work
C57BL/KsJ-db/db mice = conditions: 20 and 40 mg/kg body weight; cited from earlier work
[7] = target: Recombinant human aldose reductase (Homo sapiens, UniProt P15121); experiment: AR activity assay; format: biochemical
PTP1B [8] = target: T1, PTP1B (Homo sapiens, UniProt P18031); experiment: PTP1B inhibitory activity with pNPP substrate; format: biochemical
T1 sequence (P18031 1-435): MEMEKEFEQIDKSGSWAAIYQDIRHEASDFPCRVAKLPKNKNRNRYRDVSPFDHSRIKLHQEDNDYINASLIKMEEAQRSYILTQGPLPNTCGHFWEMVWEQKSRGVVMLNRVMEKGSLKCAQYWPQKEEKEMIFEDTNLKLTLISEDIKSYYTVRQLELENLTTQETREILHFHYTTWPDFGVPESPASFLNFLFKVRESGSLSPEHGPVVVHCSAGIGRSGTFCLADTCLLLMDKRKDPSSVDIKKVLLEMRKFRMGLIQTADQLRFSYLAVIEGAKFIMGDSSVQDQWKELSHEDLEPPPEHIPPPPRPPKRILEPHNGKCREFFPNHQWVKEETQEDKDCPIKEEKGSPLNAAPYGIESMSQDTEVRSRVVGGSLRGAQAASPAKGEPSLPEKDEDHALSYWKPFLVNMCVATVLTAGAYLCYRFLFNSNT

[9] = tested on: PTP1B mRNA in IR-HepG2 cells; experiment: PTP1B mRNA expression by real-time qPCR; format: cell-based
HepG2 cells [10] = experiment: MTT cytotoxicity assay; format: cell-based; conditions: up to 50 μM, 24 h
Procedure, shortened: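 Normal HepG2 cells seeded at 5 × 10³ cells/well and grown 24 h. Test compound in DMSO added at […] for 24 h. MTT then added, and absorbance used to calculate percent cell viability.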

PTP1B [11] = target: T1, PTP1B; experiment: Kinetic study, Lineweaver–Burk plot, PTP1B; format: biochemical; conditions: alkannin 0-20 μM
Procedure, shortened: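 Recombinant human PTP1B (0.5 units in PTP1B reaction buffer) preincubated with the test compound at several concentrations for 10 min at 37 °C. pNPP substrate then added and incubated 15 min at 37 °C; reaction stopped with 10 M NaOH and read at 405 nm. Inhibition type taken from a Lineweaver–Burk plot; mean ± SEM, triplicate experiments.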

human recombinant AR = conditions: cited from earlier work
AR [12] = conditions: read-out: IC50 AR inhibition; in vitro; cited from earlier work

Cc1cc2c3c(c1)-c1c(O)cc(-c4cc5ccc(O)cc5o4)cc1OC3(c1ccc(O)cc1O)Oc1cc(O)ccc1-2 (stereo not drawn) [albanol B]
type of PTP1B enzyme inhibition (PTP1B [1]): mixed-type

CC1=C[C@H]2c3c(O)cc(-c4cc5ccc(O)cc5o4)cc3O[C@@]3(c4ccc(O)cc4O)Oc4cc(O)ccc4[C@H](C1)[C@@H]23 [mulberrofuran G]
type of PTP1B enzyme inhibition (PTP1B [1]): mixed-type

O=C1C=C(O)C(=O)C=C1O [2,5-dihydroxy-p-benzoquinone]
manner of AR inhibition (AR [2]): noncompetitive

O=c1c(O)c(-c2ccc(O)c(O)c2)oc2cc(O)cc(O)c12 [Quercetin]
AR inhibition (AR [3]; at a dose of 10 μM): 95% | manner of AR inhibition (AR [3]): noncompetitive | reduction in the accumulation of xylitol (polyol pathway): 80% | inhibition of human lens AR (human lens AR): 50%

CC(C)=CCc1c(-c2ccc(O)cc2O)oc2c([C@H]3C=C(C)C[C@@H](c4ccc(O)cc4O)[C@@H]3C(=O)c3ccc(O)cc3O)c(O)cc(O)c2c1=O [kuwanon G]
type of PTP1B enzyme inhibition (PTP1B [1]): mixed-type

O=C(O)[C@H]1O[C@@H](Oc2c(-c3cc(O)c(O)c(O)c3)oc3cc(O)cc(O)c3c2=O)[C@H](O)[C@@H](O)[C@@H]1O [myricetin-3-O-β-Dglucuronide]
IC50 PTP1B inhibitory activity (PTP1B [4]): 9.47 ± 3.31 µg/mL (≈ 19.2 µM)

CC(C)=CC[C@H](O)C1=CC(=O)c2c(O)ccc(O)c2C1=O [Alkannin]
type of inhibition of AR (AR [5]): mixed-inhibition | insulin-stimulated 2-NBDG uptake (IR-HepG2 cells): significantly enhanced | effect in HepG2 cells pretreated with palmitic acid (HepG2 cells [6]): protective role | effect on liver injury and inflammation in diabetic mice (C57BL/KsJ-db/db mice): protective role | IC50 [7]: 22.8 µM | IC50 (PTP1B [8]): 19.5 µM | PTP1B mRNA expression [9]: significantly reduced | cytotoxicity on normal HepG2 cells (MTT) (HepG2 cells [10]): insignificant cytotoxicity | type of inhibition of PTP1B (PTP1B [11]): mixed-inhibition

COc1cc(/C=C/C(=O)CC(=O)/C=C/c2ccc(O)c(OC)c2)ccc1O [curcumin]
manner of inhibition of human recombinant AR (human recombinant AR): noncompetitive | IC50 (AR [12]): 6.8 µM

O=C(O)[C@H]1O[C@@H](Oc2c(-c3ccc(O)c(O)c3)oc3cc(O)cc(O)c3c2=O)[C@H](O)[C@@H](O)[C@@H]1O [quercetin-3-O-β-D-glucuronide]
IC50 PTP1B inhibitory activity (PTP1B [4]): 7.39 ± 1.15 µg/mL (≈ 15.4 µM)
